High-throughput results (PubChem)
SR-BI HDL uptake: inhibitors of mouse SR-BI mediated HDL lipid uptake; ldlA[mSR-BI] CHO cells, DiI-HDL uptake fluorescence, 3 h; 0.96% of 320,000 active; inhibition, % at 12.5 µM; Q61009;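 active = mean replicate inhibition of at least 70% and a set share of replicates each scoring 70 or more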
FXN GAA850 act: increases GAA850 frataxin promoter reporter activity; activation, % at 6 µM; HEK293 lucGAA850 FXN promoter luciferase reporter, 24 h; percent of 10 µM SAHA response; 0.56% of 360,000 active;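 active = activation above the average of all compounds screened plus 3 SD, cutoff fixed separately per campaign, cut at about 7.5% in these data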
AHR activator: human AHR activation; P35869; AHR-responsive luciferase reporter cells, luminescence; activation, % at 5 µM; 2.5% of 320,000 active; in the data active = activation above about 47%
Target sequence (P35869 whole entry, looked up): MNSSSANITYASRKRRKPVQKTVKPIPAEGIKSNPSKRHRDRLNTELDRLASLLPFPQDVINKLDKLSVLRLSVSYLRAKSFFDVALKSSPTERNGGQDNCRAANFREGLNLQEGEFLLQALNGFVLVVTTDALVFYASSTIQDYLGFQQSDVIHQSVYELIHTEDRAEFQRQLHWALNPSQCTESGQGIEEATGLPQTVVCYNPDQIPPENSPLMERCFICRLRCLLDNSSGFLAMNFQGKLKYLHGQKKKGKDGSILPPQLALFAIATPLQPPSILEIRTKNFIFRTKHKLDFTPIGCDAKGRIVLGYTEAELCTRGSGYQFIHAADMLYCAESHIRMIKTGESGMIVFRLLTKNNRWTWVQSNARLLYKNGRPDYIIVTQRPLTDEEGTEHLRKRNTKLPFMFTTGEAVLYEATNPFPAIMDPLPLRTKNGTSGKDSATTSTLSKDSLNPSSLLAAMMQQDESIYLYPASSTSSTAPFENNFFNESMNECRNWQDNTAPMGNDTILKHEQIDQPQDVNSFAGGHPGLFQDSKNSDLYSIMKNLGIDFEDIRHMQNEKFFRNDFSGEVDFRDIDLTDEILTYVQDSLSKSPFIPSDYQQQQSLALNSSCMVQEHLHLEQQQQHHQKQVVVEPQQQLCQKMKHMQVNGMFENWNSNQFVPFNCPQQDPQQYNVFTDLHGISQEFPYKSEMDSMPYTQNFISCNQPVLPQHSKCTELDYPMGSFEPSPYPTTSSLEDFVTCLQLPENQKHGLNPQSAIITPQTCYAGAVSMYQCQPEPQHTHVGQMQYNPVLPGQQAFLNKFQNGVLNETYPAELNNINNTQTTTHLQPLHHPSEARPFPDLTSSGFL
HIF activator: HIF pathway transcriptional activation. U2OS HRE-luciferase reporter, luminescence; normalized: DMSO 0%, desferrioxamine 100%. AID 1910. activation, % at 7.5 µM (by protocol). 0.32% of 300,000 active;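 active = mean activation of at least 10% of the iron chelator positive control signal, with at least half of replicates also reaching 10%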
SR-BI uptake up: SR-BI HDL lipid transfer activation | activation, % at 12.5 µM | CHO ldlA[mSR-BI] cells, DiI-HDL uptake fluorescence, 3 h; 100 = double the neutral-control signal | 0.096% of 320,000 active;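 active = mean replicate activation of at least 60% and every replicate at or above 60%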
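material = CHO ldlA[mSR-BI] cells | medium = Ham's F12 with 0.5% BSA, HEPES 25 mM, pH 7.4 | reagent = fluorescent DiI-HDL, 10 µg/mL final | compound dosing = single-point compound dose | incubation = 3 h, 37 °C | measured by = bottom-read fluorescence, 550/595 nm | measure = HDL uptake via cellular fluorescence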
ABCB6 inh 2: inhibitors of human ABC transporter ABCB6 | fluorescence ratio to DMSO, % at 10 µM | K562-ABCB6 porphyrin accumulation, flow cytometry, 1 h; hits give low values | 0.19% of 360,000 active | Q9NP58;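 active = fluorescence ratio to DMSO below 75%, the collection mean minus 3 SD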;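 also: signal is porphyrin accumulated inside mitochondria; lower ratio means ABCB6 inhibition with less porphyrin fluorescence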
GAA30 counter: GAA30 FXN promoter activation counter-screen. HEK293 lucGAA30 FXN promoter luciferase, 24 h; DMSO = 0%, 5 µM ipriflavone = 100%. 66% of 1,900 active. shares compounds with FXN GAA850 act. activation, % at 6 µM;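 active = mean activation above the mean of solvent-only control wells plus 3 SD, cut at about 22% in these data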;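 also: counterscreen of GAA850 promoter hits where activity marks nonselective or luminescence artifacts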
GAA850 confirm: confirmation of GAA850 frataxin (FXN) promoter activators; shares compounds with FXN GAA850 act; HEK293 lucGAA850 FXN promoter luciferase reporter, 24 h; 100% = activation by SAHA; activation, % at 6 µM; 86% of 1,900 active; AID 588351;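 active = mean activation above a set limit taken from the primary screen, cut at about 8% in these data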
Each line names hits and unclear results; the compound was inactive in the other large screens (follow-up assays come after a bar, where shown). A selection: hits, their analogues and other compounds. The true share with any hit is near 3.9%.

O=C1N/C(=C/c2ccc(N3CCOCC3)o2)C(=O)N1c1ccccc1	FXN GAA850 act 11 (no result: HIF activator) | GAA30 counter 54 | GAA850 confirm 19
COc1ccccc1-c1cc(C(F)(F)F)nc(N2CCCC2)n1	none
CC(Sc1cccc2cccc(C(=O)O)c12)C(=O)O (centres undefined)	none
CC(C)c1ccc(N(C(=O)c2csnn2)C(C(=O)NC2CCCC2)c2ccncc2)cc1 (centres undefined)	FXN GAA850 act 20 | GAA30 counter 67 | GAA850 confirm 24
CCC(C)NC(=O)c1cnn2c(C)c3c(nc12)CCCC3 (centres undefined)	FXN GAA850 act 7.8 | GAA30 counter inactive | GAA850 confirm 9.6
Cc1cc(NC(=O)CCCC(=O)OCC(F)(F)C(F)F)cc(C)c1C(=O)O	none
Nc1ccc2nc(-c3cccc(-c4nc5ccc(N)cc5[nH]4)c3)[nH]c2c1	none
COC(=O)c1ccc(COc2ccc(C3C4=C(CCCC4=O)Nc4onc(C)c43)cc2)cc1 (centres undefined)	none
Cc1cc(Cl)ccc1OCC(=O)Nc1cccc(S(=O)(=O)NC2=NCCCCC2)c1	none
O=C(C=Cc1ccccn1)c1ccccc1O	FXN GAA850 act 8.5 (no result: AHR activator, HIF activator) | GAA30 counter inactive | GAA850 confirm 26
Cc1cccc(C(=O)Nc2ccnc(-c3cccnc3)n2)c1	none
O=C(Nc1ccc(F)cc1F)c1cccn1-c1ncc(C(F)(F)F)cc1Cl	none
CC(=NNC(=S)N(Cc1ccccn1)Cc1ccccn1)c1cnccn1	FXN GAA850 act 12 (no result: AHR activator, HIF activator) | GAA30 counter inactive | GAA850 confirm inactive
O=C(C=C=Nc1ccccc1)C(=O)N=C=Cc1ccccc1	FXN GAA850 act 8.7 | GAA30 counter 27 | GAA850 confirm 29
CN(C)CCCNC(=O)c1cc(Br)ccc1Cl	none
CCCCOc1ccccc1NC(=O)c1ccc(=O)[nH]c1	none
Cc1ccc(NC(=O)C2CCCN(c3ncccn3)C2)cc1F (centres undefined)	FXN GAA850 act 7.6 | GAA30 counter 113 | GAA850 confirm 32
CCN(CC)c1ccc(S(=O)(=O)N2CCCCC2)cc1NC(=O)CSCc1c(C)noc1C	FXN GAA850 act 10 (no result: AHR activator, HIF activator) | GAA30 counter inactive | GAA850 confirm 22
C=CCN(Cc1ccc(OC)c(OC)c1)C(=O)c1cc2cc(F)ccc2[nH]1	FXN GAA850 act 13, AHR activator 47 | GAA30 counter 27 | GAA850 confirm 16
Cn1c(=O)c2c(nc(N3CCc4ccccc4C3)n2Cc2ccccc2F)n(C)c1=O	none
COc1cc(C#Cc2c(-c3cncn3C)n(C)c3ccc(-c4cc(OC)c(OC)c(OC)c4)cc23)cc(OC)c1	none (no result: HIF activator)
CCCCCCNC(=O)c1c(O)c2cccc3c2n(c1=O)CCC3	none (no result: SR-BI uptake up)
CC(C)n1cnc2c(Nc3cccc(Cl)c3)nc(NCCCO)nc21	FXN GAA850 act 8.7, AHR activator 69 | GAA30 counter 53 | GAA850 confirm 15
O=C(c1ccc(Br)o1)N1CCN(C23CC4CC(CC(C4)C2)C3)CC1	none
Cc1nnc(SCc2cccc3ccccc23)s1	FXN GAA850 act 7.6 | GAA30 counter 80 | GAA850 confirm 29
CCCCOP(=O)(c1ccc(N(C)C)cc1)C(O)c1c(Cl)cccc1Cl (centres undefined)	FXN GAA850 act 16 | GAA30 counter inactive | GAA850 confirm 11
CCCc1nc2c(c(=O)c3ccccc3n2C)c(=O)n1-c1ccc(F)cc1	none
NS(=O)(=O)c1ccc(CNc2ccc3ccccc3n2)cc1	none (no result: SR-BI HDL uptake, SR-BI uptake up)
NNC(=O)c1cc(-c2cccs2)nc2ccccc12	none (no result: SR-BI HDL uptake, SR-BI uptake up)
COc1cc(OC)cc(-c2cc3cc(F)ccc3cn2)c1	SR-BI HDL uptake 74, FXN GAA850 act 8.0 (no result: HIF activator) | GAA30 counter 95 | GAA850 confirm 36
CN(C)CCCN1C(=O)c2cccc3c([N+](=O)[O-])ccc(c23)C1=O	FXN GAA850 act 7.7 (no result: HIF activator) | GAA30 counter inactive | GAA850 confirm 12
COc1nc(NCCO)nc(Nc2ccccc2F)n1	FXN GAA850 act 14 | GAA30 counter 86 | GAA850 confirm 25
O=S(=O)(Nc1nc2ccccc2nc1N1CCN(c2ccccc2)CC1)c1ccc(F)cc1	FXN GAA850 act 8.0 | GAA30 counter inactive | GAA850 confirm 9.7
CCOC(=O)c1cnc(SCc2ccccc2)nc1N	FXN GAA850 act 9.9 | GAA30 counter 117 | GAA850 confirm 39
COc1c(O)ccc(/C=N/NC(=O)c2ccc3c(c2)OCCO3)c1[N+](=O)[O-]	FXN GAA850 act 7.7 (no result: HIF activator) | GAA30 counter 71 | GAA850 confirm 19
COc1ccc(C(CNC(=O)c2cccc(S(=O)(=O)Nc3ccc(C)cc3)c2)N2CCOCC2)cc1 (centres undefined)	none
Cc1cccc(NC(=O)Nc2cccc(C#N)c2)n1	FXN GAA850 act 8.0 (no result: SR-BI HDL uptake, SR-BI uptake up) | GAA30 counter 90 | GAA850 confirm 70
O=C(/C=C/Sc1ccccc1)c1ccc(Cl)cc1	FXN GAA850 act 12 | GAA30 counter 86 | GAA850 confirm 58
CC1(C)COC(Cn2c3ccccc3c3ccccc32)O1 (centres undefined)	none
Cc1c(C(=O)NCc2ccc(Cl)c(Cl)c2)sc(=O)n1Cc1ccc(S(=O)(=O)N(C)C)cc1	none (no result: SR-BI HDL uptake, AHR activator, HIF activator, SR-BI uptake up)
COc1ccc([N+](=O)[O-])cc1NC(=O)C(C)Sc1ccccc1 (centres undefined)	none
Cc1ccc2nsnc2c1S(=O)(=O)NCc1ccc2c(c1)OCO2	none
C/C(=N\NC(=O)c1c(C)nc2ccccn12)c1ccccc1F	none
COc1ccc(C(=O)/C=C/Nc2ccc(NC(C)=O)cc2)cc1OC	none
Nc1nc(SCc2ccc(Cl)cc2Cl)ns1	FXN GAA850 act 7.9 | GAA30 counter 50 | GAA850 confirm 15
COc1ccc2c(c1)CCCN2C(N)=O	none
Cc1ccc(N2C(=O)c3ccccc3C2=O)cc1	none
CCOc1cc([N+](=O)[O-])c2nc(N)sc2c1	FXN GAA850 act 7.9 | GAA30 counter 39 | GAA850 confirm 19
CC1=NNC(=O)C1CCC(=O)N/N=C/C(Br)=C/c1ccccc1 (centres undefined)	FXN GAA850 act 12 | GAA30 counter 24 | GAA850 confirm inactive
COc1ccc(C(=O)O/N=C(\N)c2ccc(OC)c(OC)c2)c(OC)c1	none
